Measured values: ChEMBL document CHEMBL1152877, “Studies on depigmenting activities of dihydroxyl benzamide derivatives containing adamantane moiety” (Bioorg Med Chem Lett, 2009)

Assays:
[1] = molecular target: T1, Tyrosinase (Agaricus bisporus, UniProt O42713); assay: Inhibition of mushroom tyrosinase activity after 20 mins
T1 sequence (O42713 whole entry): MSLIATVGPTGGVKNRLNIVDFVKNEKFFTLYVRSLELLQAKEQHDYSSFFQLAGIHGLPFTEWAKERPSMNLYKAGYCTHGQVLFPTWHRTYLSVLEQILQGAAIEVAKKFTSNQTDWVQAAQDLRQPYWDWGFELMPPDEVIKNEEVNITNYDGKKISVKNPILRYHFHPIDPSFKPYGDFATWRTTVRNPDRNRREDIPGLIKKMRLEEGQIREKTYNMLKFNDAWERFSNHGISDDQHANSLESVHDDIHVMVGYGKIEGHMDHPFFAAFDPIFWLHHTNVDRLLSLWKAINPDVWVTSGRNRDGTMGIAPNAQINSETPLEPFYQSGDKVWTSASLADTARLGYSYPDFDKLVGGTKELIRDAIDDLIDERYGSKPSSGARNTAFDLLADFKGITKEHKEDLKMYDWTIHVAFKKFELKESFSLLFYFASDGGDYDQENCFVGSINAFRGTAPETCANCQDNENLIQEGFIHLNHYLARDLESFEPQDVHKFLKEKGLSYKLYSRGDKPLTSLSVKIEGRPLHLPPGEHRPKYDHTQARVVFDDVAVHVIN
Procedure, shortened: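 Mushroom tyrosinase (2100 U/ml stock in 0.05 M phosphate pH 6.5) with 1.5 mM tyrosine stock in 0.1 M phosphate buffer pH 6.5; incubated 20 min at 37 °C, read on microplate reader. IC50 = concentration inhibiting 50% of enzyme activity, from logarithmic concentration-inhibition curves, mean of three experiments.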

[2] = system: Melan-a; assay: Inhibition of melanin formation in C57BL/6J mouse Melan-a cells; assay type: functional, cell-based
Procedure, shortened: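 Murine melan-a melanocytes (C57BL/6J origin) seeded at 2 × 10⁵ cells/ml, compounds added in triplicate; medium changed daily, 4 d culture. Cells lysed in 1 N NaOH, relative melanin read at 400 nm. IC50 from logarithmic concentration-inhibition curves, means of three experiments. Viability by crystal violet (0.1% in 10% ethanol, 5 min RT; extracted with 95% ethanol 10 min).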

[3] = Cytotoxicity against C57BL/6J mouse Melan-a cells assessed as cell survival at 30 uM by modified crystal violet assay; assay type: cell-based; details: read-out: Survival
Procedure, shortened: (§1)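 Murine melan-a melanocytes (from C57BL/6 J mice) seeded at 2 × 10⁵ cells/ml, compound added in triplicate; medium changed daily over 4 d culture. Viability by modified crystal violet: PBS wash, 0.1% crystal violet in 10% ethanol 5 min at room temperature, four distilled-water rinses, retained dye extracted with 95% ethanol 10 min at room temperature. Reported as % survival at the stated concentration.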

[4] = Cytotoxicity against C57BL/6J mouse Melan-a cells assessed as cell survival at 20 uM by modified crystal violet assay; assay type: cell-based; details: read-out: Survival; procedure, shortened: as §1
[5] = Cytotoxicity against C57BL/6J mouse Melan-a cells assessed as cell survival at 10 uM by modified crystal violet assay
[6] = Cytotoxicity against C57BL/6J mouse Melan-a cells assessed as cell survival at 50 uM by modified crystal violet assay; assay type: cell-based; details: read-out: Survival; procedure, shortened: as §1
[7] = Cytotoxicity against C57BL/6J mouse Melan-a cells assessed as cell survival at 80 uM by modified crystal violet assay; assay type: cell-based; details: read-out: Survival; procedure, shortened: as §1

O=C(NC12CC3CC(CC(C3)C1)C2)c1cc(O)cc(O)c1
IC50 [1]: > 200 µM
IC50 [2]: 12.5 µM
viability at 30 µM [3]: 91.3%

O=C(NC12CC3CC(CC(C3)C1)C2)c1cccc(O)c1O
IC50 [1]: > 200 µM
IC50 [2]: 0.73 µM
viability at 20 µM [4]: 96.2%

Oc1ccc(O)cc1 [HYDROQUINONE]
IC50 [1]: 9.81 µM
IC50 [2]: 3.97 µM
viability at 10 µM [5]: 87.3%

O=C(NC12CC3CC(CC(C3)C1)C2)c1ccc(O)cc1O
IC50 [1]: > 200 µM
IC50 [2]: 34.1 µM
viability at 50 µM [6]: 99.2%

Oc1ccc(C23CC4CC(CC(C4)C2)C3)c(O)c1
IC50 [1]: 0.9 µM
IC50 [2]: 8.82 µM
viability at 20 µM [4]: 91.7%

CCCCc1ccc(O)cc1O [RUCINOL]
IC50 [1]: 0.15 µM
IC50 [2]: 21.6 µM
viability at 80 µM [7]: 98.2%

O=C(NC12CC3CC(CC(C3)C1)C2)c1cc(O)ccc1O
IC50 [1]: > 200 µM
IC50 [2]: 9.82 µM
viability at 20 µM [4]: 99.1%

O=C(NC12CC3CC(CC(C3)C1)C2)c1ccc(O)c(O)c1
IC50 [1]: > 200 µM
IC50 [2]: 1.25 µM
viability at 30 µM [3]: 95.2%
